Drawing on ChEMBL document CHEMBL1123999, “Synthesis and antiviral activity of certain 4- and 4,5-disubstituted 7-[(2-hydroxyethoxy)methyl]pyrrolo[2,3-d]pyrimidines” (J Med Chem, 1988), this text covers IC50 for 36 compounds.

In experiment [1] the test system is Human betaherpesvirus 5. Kind of experiment: Inhibitory concentration against human cytomegalovirus (HCMV) in plaque reduction assay. It counts as functional, organism-based. In short, it runs like this:
(§1)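 HFF monolayers were infected with the Towne strain of HCMV (plaque-purified isolate P0), about 50 PFU in a 0.2 mL inoculum. Compounds were dissolved in the overlay medium, with 100 μM the highest concentration tested. Plaques were counted. I50 was taken from linear regression of percent inhibition against log concentration. Acyclovir, ganciclovir and vidarabine served as positive controls.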
For orientation: Plaque reduction counts the foci of infection that form in a cell layer.

Another experiment concerns HFF. Description: Cytotoxicity against uninfected human foreskin fibroblast(HFF cells). It counts as functional, cell-based. An outline of the steps: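 Uninfected HFF monolayers in the HCMV plaque assay. Drug-induced cytopathology was scored visually at 35- and 60-fold magnification, on a 0 to 4+ scale, on the day of staining for plaque enumeration. I50 was taken from linear regression of percent inhibition against log concentration.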

Experiment [2] in a line: Cytotoxicity against uninfected monkey kidney cells (BSC-1). It counts as functional, cell-based. As to conditions: Cercopithecidae. An outline of the steps:
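Uninfected BSC-1 (African green monkey kidney) monolayers, grown in MEM with Earle salts plus 10% FBS, in the HSV-1 plaque assay. Cytopathology was scored visually at 35- and 60-fold magnification, on a 0 to 4+ scale, on the day of staining for plaques. I50 was taken from regression of percent inhibition against log concentration.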

Another experiment relates to Human alphaherpesvirus 1. Description: Inhibitory concentration against HSV-1 in plaque reduction assay.
The subject of experiment [3] is Human betaherpesvirus 5. Kind of experiment: Inhibitory concentration against human cytomegalovirus (HCMV) in plaque reduction assay at 100 uM concentration. It counts as functional, organism-based. The note with it: read-out: I50. An outline of the steps:
as §1

Experiment [4] in a line: Cytotoxicity against human neoplastic cell line(KB cells). Type of experiment: functional, cell-based. The note with it: read-out: I50. An outline of the steps:
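KB cells (human epidermoid oral carcinoma) grown in MEM with Hanks salts plus 5% fetal bovine serum. Uptake of radioactive precursors into DNA, RNA and protein was measured. I50 values came from linear regression of percent inhibition against log concentration. The three I50 values (DNA, RNA, protein) were averaged. Positive controls were acyclovir, ganciclovir and vidarabine.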

Experiment [5] is described as follows: Inhibition against human neoplastic cell line(KB cells). It counts as functional, cell-based. The note with it: read-out: I50. In short, it runs like this:
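KB cells (human epidermoid oral carcinoma) grown in MEM with Hanks salts plus 5% fetal bovine serum. Cytotoxicity read as inhibition of radioactive precursor incorporation into DNA, RNA and protein. I50 for each of the three came from linear regression of percent inhibition against log drug concentration, and the three I50s were averaged. Highest concentration tested 100 μM.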

On to `CSc1ncnc2c1c(Br)cn2[C@@H]1O[C@H](CO)[C@@H](O)[C@H]1O`, for which the IC50 in the experiment with Human betaherpesvirus 5 [1] and in the experiment on HFF was above 100 µM each time.

Consider `OC[C@H]1O[C@@H](n2ccc3c(N4CCCCC4)ncnc32)[C@H](O)[C@@H]1O`, for which the IC50 in the experiment on Human betaherpesvirus 5 [1] and in the experiment on HFF was above 100 µM throughout.

On to `CNc1ncnc2c1ccn2COCCO`, for which the IC50 (in experiment [2]; with Human alphaherpesvirus 1; with Human betaherpesvirus 5 [1]; with HFF) was above 100 µM throughout.

`CN(C)c1ncnc2c1ccn2COCCO`: the IC50 (in experiment [2]; in the experiment with Human alphaherpesvirus 1; in the experiment on Human betaherpesvirus 5 [1]; in the experiment with HFF) was above 100 µM each time.

In the case of `CCNc1ncnc2c1c(Cl)cn2COCCO`, the IC50 (in experiment [2]; in the experiment on Human alphaherpesvirus 1; in the experiment on Human betaherpesvirus 5 [1]; in the experiment on HFF) was above 100 µM in each case.

On to `CNc1ncnc2c1c(Cl)cn2COCCO`, for which the IC50 (in experiment [2]; in the experiment on Human alphaherpesvirus 1; with Human betaherpesvirus 5 [1]; in the experiment on HFF) was above 100 µM in each case.

Consider `COc1ncnc2c1ccn2COCCO`, for which the IC50 (in experiment [2]; in the experiment on Human betaherpesvirus 5 [3]; with Human alphaherpesvirus 1; in the experiment with HFF) was above 100 µM throughout.

Consider `CCNc1ncnc2c1c(Br)cn2COCCO`, for which the IC50 in experiment [2] was above 320 µM; in the experiment on Human alphaherpesvirus 1, above 320 µM; in the experiment on Human betaherpesvirus 5 [1] it was above 100 µM; in the experiment on HFF, above 100 µM.

Regarding `CNc1ncnc2c1ccn2[C@@H]1O[C@H](CO)[C@@H](O)[C@H]1O`, the results for the IC50 with Human betaherpesvirus 5 [1] and with HFF were 37 µM and above 100 µM, respectively.

With `CN(C)c1ncnc2c1ccn2[C@@H]1O[C@H](CO)[C@@H](O)[C@H]1O`, the values for the IC50 in the experiment with Human betaherpesvirus 5 [1] (read-out: I50) and with HFF (read-out: I50) were 1.2 µM and 2 µM, respectively.

`OC[C@H]1O[C@@H](n2cc(I)c3c(Cl)ncnc32)[C@H](O)[C@@H]1O`: the IC50 was 31 µM in the experiment with Human betaherpesvirus 5 [1] (read-out: I50) and 13 µM with HFF (read-out: I50).

Regarding `COc1ncnc2c1ccn2[C@@H]1O[C@H](CO)[C@@H](O)[C@H]1O`, the IC50 with Human betaherpesvirus 5 [1] (read-out: I50) stood at 10 µM; with HFF (read-out: I50), 46 µM.

`OCCOCn1cc(Br)c2c(Cl)ncnc21`: the IC50 (in experiment [2]; with Human alphaherpesvirus 1; in the experiment with Human betaherpesvirus 5 [1]; with HFF) was above 100 µM in each case.

For the compound `OC[C@H]1O[C@@H](n2ccc3c(S)ncnc32)[C@H](O)[C@@H]1O`, the IC50 with Human betaherpesvirus 5 [1] and in the experiment on HFF was above 100 µM in each case.

Consider `C[Se]c1ncnc2c1ccn2C1O[C@H](CO)[C@@H](O)[C@H]1O` (some centres undefined), for which the IC50 amounted to 4 µM in the experiment with Human betaherpesvirus 5 [1] and 1.5 µM in the experiment with HFF.

For `NNc1ncnc2c1ccn2C1O[C@H](CO)[C@@H](O)[C@H]1O` (some centres undefined), the IC50 came to 4 µM in the experiment on Human betaherpesvirus 5 [1] (read-out: I50) and 2 µM in the experiment on HFF (read-out: I50).

As to `OC[C@H]1OC(n2ccc3cncnc32)[C@H](O)[C@@H]1O` (some centres undefined), the IC50 is 0.4 µM in the experiment with Human betaherpesvirus 5 [1] and 2 µM in the experiment with HFF.

With `CN(C)c1ncnc2c1c(Br)cn2C1O[C@H](CO)[C@@H](O)[C@H]1O` (some centres undefined), the IC50 came out at 16 µM with Human betaherpesvirus 5 [1] and 10 µM in the experiment with HFF.

In the case of `CNc1ncnc2c1c(Br)cn2C1O[C@H](CO)[C@@H](O)[C@H]1O` (some centres undefined), the IC50 with Human betaherpesvirus 5 [1] (read-out: I50) and in the experiment on HFF (read-out: I50) was above 100 µM in each case.

As for `OC[C@H]1OC(n2cc(Br)c3c(Cl)ncnc32)[C@H](O)[C@@H]1O` (some centres undefined), the IC50 in the experiment on Human betaherpesvirus 5 [1] (read-out: I50) came to 29 µM; with HFF (read-out: I50), 31 µM.

`OC[C@H]1OC(n2cc(Br)c3c(S)ncnc32)[C@H](O)[C@@H]1O` (some centres undefined): the IC50 is 39 µM with Human betaherpesvirus 5 [1] and above 100 µM in the experiment on HFF.

In the case of `OC[C@H]1OC(n2ccc3c(SC4C=CC=CC=C4)ncnc32)[C@H](O)[C@@H]1O` (some centres undefined), the IC50 in the experiment with Human betaherpesvirus 5 [1] and in the experiment with HFF was above 100 µM in each case.

In the case of `OC[C@H]1OC(n2cc(Br)c3cncnc32)[C@H](O)[C@@H]1O` (some centres undefined), the IC50 in the experiment on Human betaherpesvirus 5 [1] (read-out: I50) stood at 23 µM; in the experiment with HFF (read-out: I50) it was 31 µM.

As for `Nc1ncnc2c1c(Br)cn2[C@@H]1O[C@H](CO)[C@@H](O)[C@H]1O`, the IC50 in experiment [4] was found to be 2.3 µM; in the experiment on Human betaherpesvirus 5 [1] (read-out: I50), 0.5 µM; in the experiment with HFF (read-out: I50) it was 4.5 µM.

Consider `Nc1ncnc2c1c(I)cn2COCCO`, for which the IC50 was above 100 µM in experiment [2]; 1.2 µM in experiment [5]; 100 µM in the experiment with Human alphaherpesvirus 1; 24 µM in the experiment with Human betaherpesvirus 5 [1]; 100 µM in the experiment with HFF.

`CNc1ncnc2c1c(Br)cn2COCCO`: the IC50 (in experiment [2]; in the experiment on Human alphaherpesvirus 1; in the experiment on Human betaherpesvirus 5 [1]; with HFF) was above 100 µM in each case.

In the case of `Nc1ncnc2c1c(Cl)cn2COCCO`, the IC50 in experiment [2] is above 100 µM; in experiment [5] it was 0.82 µM; in the experiment with Human alphaherpesvirus 1, 77 µM; in the experiment with Human betaherpesvirus 5 [1], 16 µM; in the experiment on HFF it was above 100 µM.

Turning to `Nc1ncnc2c1c(Br)cn2COCCO`, the IC50 in experiment [2] is above 100 µM; in experiment [4], 100 µM; with Human alphaherpesvirus 1, 16 µM; in the experiment on Human betaherpesvirus 5 [1] it was 3.9 µM; with HFF, 100 µM.

`OCCOCn1cc(I)c2c(Cl)ncnc21`: the IC50 (in experiment [2]; with Human alphaherpesvirus 1; in the experiment on Human betaherpesvirus 5 [1]; in the experiment on HFF) was above 100 µM each time.

On to `OCCOCn1cc(Cl)c2c(Cl)ncnc21`, for which the IC50 (in experiment [2]; in the experiment with Human alphaherpesvirus 1; with Human betaherpesvirus 5 [1]; with HFF) was above 100 µM throughout.

With `Nc1ncnc2c1c(Cl)cn2[C@@H]1O[C@H](CO)[C@@H](O)[C@H]1O`, the IC50 is 6.5 µM in experiment [4], 4.4 µM with Human betaherpesvirus 5 [1] (read-out: I50) and 10 µM in the experiment on HFF (read-out: I50).

`Nc1nc2c(ncn2COCCO)c(=O)[nH]1` [ACYCLOVIR]: the IC50 in experiment [2] was above 100 µM; with Human alphaherpesvirus 1, 2.6 µM; in the experiment with Human betaherpesvirus 5 [1], 63 µM; with HFF, above 100 µM.

In the case of `Nc1nc2c(ncn2COC(CO)CO)c(=O)[nH]1` [GANCICLOVIR], the IC50 in experiment [2] was above 100 µM; with Human alphaherpesvirus 1 it was 3 µM; in the experiment on Human betaherpesvirus 5 [1], 8.8 µM; in the experiment on HFF, above 100 µM.

In the case of `O=c1[nH]cnc2c1ccn2[C@@H]1O[C@H](CO)[C@@H](O)[C@H]1O` [IMMUNICILLIN H], the IC50 with Human betaherpesvirus 5 [1] (read-out: I50) stood at 3.5 µM; in the experiment on HFF (read-out: I50) it was 10 µM.

Consider `Nc1ncnc2c1c(I)cn2[C@@H]1O[C@H](CO)[C@@H](O)[C@H]1O` [IODOTUBERCIDIN], for which the IC50 in experiment [4] came out at 2.1 µM; with Human betaherpesvirus 5 [1] (read-out: I50), 0.4 µM; in the experiment with HFF (read-out: I50), 2 µM.

With `Nc1ncnc2c1ccn2[C@@H]1O[C@H](CO)[C@@H](O)[C@H]1O` [TUBERCIDIN], the values for the IC50 (in experiment [4]; in the experiment on Human betaherpesvirus 5 [1]; in the experiment with HFF) were 0.6 µM, 0.5 µM and 0.4 µM, respectively.
